This data set is described as follows: Toxicity liver stage against HepG2, at 10uM. The class given is cell-based. Also noted: test concentration 10 uM, cell line HepG2-A16-CD81EGFP. The conditions noted are these: human, HepG2-A16-CD81EGFP cells; read-out: INHIBITION
In a few lines:
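Uninfected HepG2-A16-CD81EGFP cells, 3 × 10^3 per well, 1536-well, plated on prespotted compound at 10 μM final, parasite-free screening media added to match infected plates; puromycin 10 μM positive, DMSO 0.5% negative; run in parallel with 48 h PbLuc assay at 37 °C, 5% CO2; viability by CellTiter-Glo luminescence, normalized to controls.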

As for `CS(=O)(=O)N1CCCC12CCCN(C(=O)c1ccc3[nH]ccc3c1)C2` (stereo unspecified), the cytotoxicity at 10 µM is -140%.

As for `COc1ccc(C(=O)N2C[C@@H](C(=O)O)[C@H](c3ccccc3)C2)c(C)c1`, the cytotoxicity at 10 µM was 5.23%.

For `Cc1cccnc1CN(C)C(C(=O)O)c1ccc(C(C)(C)C#N)cc1` (stereo unspecified), the cytotoxicity at 10 µM is 0.566%.

As for `CC(C)(C)c1cccc(OCC(=O)NS(=O)(=O)c2cccnc2)c1`, the cytotoxicity at 10 µM is -12.5%.

As to `CCS(=O)(=O)N1CC(c2nc(-c3ccsc3)no2)C1`, the cytotoxicity at 10 µM is -8.25%.

Turning to `Fc1cccnc1Oc1cc(F)c(CN2CCCC2)c(F)c1`, the cytotoxicity at 10 µM was -7.32%.

As for `O=C(c1cnc(NCCC2CCCO2)c(Cl)c1)N1CCCCC1` (stereo unspecified), the cytotoxicity at 10 µM was -2.01%.

Consider `CC(C)(C)c1cc(NC(=O)C2COCCO2)n(-c2ccccn2)n1` (stereo unspecified), for which the cytotoxicity at 10 µM is -3.49%.

On to `CC(NC(=O)CCc1nc(-c2nnc[nH]2)no1)c1ccc(F)cc1F` (stereo unspecified), for which the cytotoxicity at 10 µM is -2.05%.

For `Cc1cccc(NC(=O)N2CCn3cnc(COCC4CC4)c3C2)c1`, the cytotoxicity at 10 µM is 3.83%.

`Cn1ncc2c(=O)[nH]c(CN3CCCC3Cc3ccc(F)cc3)nc21` (stereo unspecified): the cytotoxicity at 10 µM amounted to 0.301%.

For the compound `CC(=O)CSc1nc2c(cnn2CCO)c(=O)[nH]1`, the cytotoxicity at 10 µM was -2.22%.

As for `Fc1cccc(N2CCOC3(CCCN(c4nncs4)C3)C2)c1` (stereo unspecified), the cytotoxicity at 10 µM was determined as 4%.

Turning to `CC(NC(=O)CN1CCCC1=O)c1ccc(Cl)s1` (stereo unspecified), the cytotoxicity at 10 µM is -6.45%.

For `C[C@H](C(=O)N1Cc2ccccc2CC2(CCCN2C)C1)c1ccccc1` (stereo partly specified), the cytotoxicity at 10 µM amounted to 6.42%.

For the compound `CC(OCC1CC1)C(=O)Nc1ncn(CC(=O)N2CCCCCC2)n1` (stereo unspecified), the cytotoxicity at 10 µM is -15.2%.

For `CC(C)CNC(=O)[C@H]1CCS(=O)(=O)[C@@H]2CN(CC(C)C)C[C@H]12`, the cytotoxicity at 10 µM is -1.66%.

Turning to `Cc1cncc(C2CCCN2CC(N)=O)n1` (stereo unspecified), the cytotoxicity at 10 µM is -5.3%.

In the case of `Cn1ncc(-c2cc(-c3cccc(O)c3)nc(N)c2C#N)c1C1CC1`, the cytotoxicity at 10 µM was 79.1%.

As to `COc1ccccc1N1CCCC(Nc2ncccn2)C1=O` (stereo unspecified), the cytotoxicity at 10 µM was found to be 4.96%.

As for `CC(C)N1CCCC(c2cc(C(F)(F)F)nc3nccn23)C1` (stereo unspecified), the cytotoxicity at 10 µM was -11.1%.

As to `CCN(C)C(=O)c1cccc(S(=O)(=O)NCCc2csc(N)n2)c1`, the cytotoxicity at 10 µM is -45.2%.

Regarding `Cc1noc(C)c1-c1n[nH]c2c1CN(S(=O)(=O)c1cccnc1)CC2`, the cytotoxicity at 10 µM was -11%.

Take `CC(C)COCCC(=O)Nc1c(-c2ccc(F)cc2)ncn1C`: the cytotoxicity at 10 µM is -1.18%.

`CC(C)Nc1ncnc2c1CCN(C(=O)Cc1ccccn1)CC2`: the cytotoxicity at 10 µM was found to be 3.3%.

As for `CC(C)CC(NS(C)(=O)=O)C(=O)N(C)Cc1nnc2n1CCC2` (stereo unspecified), the cytotoxicity at 10 µM was -4.22%.

`O[C@H]1CN(CCCOc2ccccc2F)CC[C@@]12CCCO2`: the cytotoxicity at 10 µM is 3.06%.

In the case of `Cc1cnn(CC(=O)N2CCC3(CCC(=O)N(C4CCCC4)C3)CC2)c1`, the cytotoxicity at 10 µM turned out to be 3.03%.

Consider `CC(C)N(Cc1ccc(C(F)(F)F)nc1)Cc1cnn(C)c1`, for which the cytotoxicity at 10 µM came to 1.36%.

In the case of `Cc1cccc(OCCC(=O)NCC2CN(C)CCO2)c1C` (stereo unspecified), the cytotoxicity at 10 µM was -6.3%.

`CNc1cncc(C2CCCN2Cc2ccnc(C)n2)n1` (stereo unspecified): the cytotoxicity at 10 µM was -11.4%.

As to `Cc1cc(C)c2c(N3CCN(Cc4ncccc4C)CC3)ncnc2n1`, the cytotoxicity at 10 µM turned out to be 1.92%.

`COc1cc(C(=O)NS(=O)(=O)c2cccc(C#N)c2)cc(Cl)c1OC`: the cytotoxicity at 10 µM is -3.93%.

In the case of `COc1cccc2c1ccn2CCC(=O)Nc1c2c(nn1C)CSC2`, the cytotoxicity at 10 µM worked out at 5.11%.

Turning to `CCn1cc(CNCc2ccc(C(=O)OC)cc2)c(C)n1`, the cytotoxicity at 10 µM was -3.78%.

Turning to `CC(NC(=O)NCCn1ccnc1)c1ccc2c(c1)CCC(=O)N2` (stereo unspecified), the cytotoxicity at 10 µM is -18.1%.

As for `CC[C@H]1CN2CC[C@H]1C[C@@H]2CNC(=O)Nc1cccc(C(F)(F)F)c1`, the cytotoxicity at 10 µM worked out at 0.676%.

For `Cc1cn2c(n1)CCC(NC(=O)c1cc(C3CC3)[nH]n1)C2` (stereo unspecified), the cytotoxicity at 10 µM was -16.9%.

On to `COc1cccc(C(CO)NC(=O)NC(C)C)c1` (stereo unspecified), for which the cytotoxicity at 10 µM amounted to 10.5%.

Regarding `O=C(NCc1cnn2cccnc12)C1CC2(CCNCC2)CN1` (stereo unspecified), the cytotoxicity at 10 µM is -8.32%.

On to `CC(=O)N1CCC(Cc2cccc(-c3c(C)noc3C)n2)C1` (stereo unspecified), for which the cytotoxicity at 10 µM was determined as 0.664%.

As to `CC(=O)N1CCC[C@H]1C(=O)NCCCN(C(C)C)S(C)(=O)=O`, the cytotoxicity at 10 µM is -13%.

Regarding `CC[C@H](N)C(=O)Nc1nn(CC(F)(F)F)c2cc(OC(C)C)ccc12`, the cytotoxicity at 10 µM was -2.8%.

Regarding `Cc1ccc(OCCC(=O)NC2CC(=O)N(C)C2)cc1C` (stereo unspecified), the cytotoxicity at 10 µM was -9.25%.

In the case of `Fc1cccc(-c2nnn3c2COCC(CNCc2nccs2)C3)c1` (stereo unspecified), the cytotoxicity at 10 µM is -112%.

As to `Cc1noc(C)c1CN(C)Cc1csc(-c2ccc(C(C)C)cc2)n1`, the cytotoxicity at 10 µM turned out to be 54.8%.

As for `O=C(Nc1ccccc1)N1C[C@@H]2OCCN(C(=O)c3ccco3)[C@@H]2C1`, the cytotoxicity at 10 µM is -150%.

Turning to `COc1ccc(C2CCCN2C(=O)NCCCn2ccnc2)cc1` (stereo unspecified), the cytotoxicity at 10 µM was -13.4%.

Regarding `O=C(C1CC(c2ccccc2)=NO1)N1CCc2ccccc21` (stereo unspecified), the cytotoxicity at 10 µM is -0.643%.

For `CCc1nnc(SCC(=O)Nc2cc(C(C)(C)C)nn2C)[nH]1`, the cytotoxicity at 10 µM is 7.28%.

Take `Cc1ccccc1C(C(=O)N1CCN(C(=O)c2ccc[nH]2)CC1)N(C)C` (stereo unspecified): the cytotoxicity at 10 µM was -7.98%.

Regarding `O=C1CC(c2cccs2)c2cnn(C3CCCC3)c2N1` (stereo unspecified), the cytotoxicity at 10 µM is 23.3%.

For the compound `Cc1ccc(-c2nc(CNC3CCc4ncnn4C3)cs2)cc1` (stereo unspecified), the cytotoxicity at 10 µM was -9.27%.

Regarding `Cn1nccc1CN1CCOC(c2ccc(-c3cncnc3)cn2)C1` (stereo unspecified), the cytotoxicity at 10 µM is 3.27%.

Regarding `Cc1cc(CN(C)C(=O)NC2CCN(C3CC3)CC2)no1`, the cytotoxicity at 10 µM was -3.6%.

Regarding `COc1ccc(CNC(=O)CCn2cc(C)cn2)cc1C`, the cytotoxicity at 10 µM is -4.27%.

Take `Cc1ccccc1C(C)NC(=O)CN1CCN(Cc2cccs2)CC1` (stereo unspecified): the cytotoxicity at 10 µM amounted to 48.9%.

For the compound `O=C(Nc1cccc(C2SCCS2)c1)C1CCCN1c1nccs1` (stereo unspecified), the cytotoxicity at 10 µM is -10.1%.

As to `CCN(c1ccccc1C(=O)O)S(=O)(=O)c1cccc2cccnc12`, the cytotoxicity at 10 µM is 1.28%.

On to `CCc1csc(CNCC(=O)Nc2ccc(Cl)c(C)c2)n1`, for which the cytotoxicity at 10 µM amounted to 5.33%.

As to `Cc1cnc(NCCc2c[nH]cn2)nc1-c1ccnn1C`, the cytotoxicity at 10 µM is -2.53%.

Turning to `Cc1cc(-c2ccnn2C)nc(C2CCCN(S(C)(=O)=O)C2)n1` (stereo unspecified), the cytotoxicity at 10 µM worked out at 3.33%.

As for `O=C(c1cc(F)cc(F)c1)N1CCC(O)(C(F)(F)F)CC1`, the cytotoxicity at 10 µM came out at 7.08%.

With `CCc1nc2n(n1)CC(NCc1nc3ccccc3nc1C)CC2` (stereo unspecified), the cytotoxicity at 10 µM is -141%.

For the compound `NC(=O)CN1CCC(NC2CCCCc3ccccc32)CC1` (stereo unspecified), the cytotoxicity at 10 µM was -7.86%.

With `CCOCc1nc2c(c(N(C)Cc3ccsc3)n1)CCNCC2`, the cytotoxicity at 10 µM turned out to be 11.1%.

Consider `CC(C)CNC(=O)CNc1c(NCc2ccccn2)c(=O)c1=O`, for which the cytotoxicity at 10 µM was -9.06%.

As to `Cc1ccccc1C(=O)NC[C@@H]1CCN(C(=O)C2(O)CCCC2)C[C@H]1O`, the cytotoxicity at 10 µM is -38.7%.

As to `COCCn1c2c(ccc1=O)CCN(C(=O)Cc1cccs1)CC2`, the cytotoxicity at 10 µM is 1.44%.

`CCOc1ccc(S(=O)(=O)NC(=O)CCC2CCCO2)cc1` (stereo unspecified): the cytotoxicity at 10 µM is -11.5%.

On to `O=C(N1CCOCC1CO)C1(c2cccs2)CCCC1` (stereo unspecified), for which the cytotoxicity at 10 µM worked out at 0.161%.

With `O=C(c1ccsc1)N1CCc2nnc(COc3cncnc3)n2CC1`, the cytotoxicity at 10 µM is 1.72%.

For the compound `CCc1nc(C)c(C(=O)NCCNC(=O)Cc2cccc(F)c2)s1`, the cytotoxicity at 10 µM stood at 1.98%.

For `CCNC(=O)N1CCN(C(=O)c2cc(Cl)cc3cccnc23)CC1`, the cytotoxicity at 10 µM was -9.62%.

For the compound `CNc1nc(C)c(C(=O)N2CCCCC2CN2CCCCCC2)s1` (stereo unspecified), the cytotoxicity at 10 µM is -2.5%.

Turning to `CC(=O)c1cc(C(=O)N2CCC(CC(C)C)C2)c(=O)[nH]c1C` (stereo unspecified), the cytotoxicity at 10 µM was 4.4%.

Regarding `COc1ccc(CCN2CCc3c(nc(C4CC4)n3C)C2)cc1`, the cytotoxicity at 10 µM is -0.729%.

As for `CC(C)[C@H]1COC(=O)N1Cc1nccn1C(C)C`, the cytotoxicity at 10 µM was found to be 6.35%.

Consider `CN(CCO)C(=O)Nc1ccn(-c2cccc(C(F)(F)F)c2)n1`, for which the cytotoxicity at 10 µM was 4.16%.

For `NC(=O)CC1CCCN(C(=O)NCC2(c3cccs3)CCCC2)C1` (stereo unspecified), the cytotoxicity at 10 µM was determined as 1.9%.

For `CN(C)c1ncnc2c1CCN(S(=O)(=O)c1cccc3nsnc13)C2`, the cytotoxicity at 10 µM was determined as 4.01%.

Take `CSc1ccccc1C(=O)NCc1cc2n(n1)CCCN(CC(C)C)C2`: the cytotoxicity at 10 µM was 3.05%.

Take `Cc1nc(CN2CCCC(NCCOc3cccc(C#N)c3)C2)no1` (stereo unspecified): the cytotoxicity at 10 µM is -8.36%.

For `Cc1csc(CCNC(=O)N2CCC(NC(=O)OC(C)(C)C)CC2)n1`, the cytotoxicity at 10 µM is 1.23%.

For `Cc1cccc2c(=O)n(C(C)Cc3cccnc3)cnc12` (stereo unspecified), the cytotoxicity at 10 µM is -13.5%.

Consider `Cc1cc(N2CCCC2)nc(CNS(=O)(=O)Cc2ccccc2)n1`, for which the cytotoxicity at 10 µM stood at 7.48%.

Take `NC(=O)NCC(=O)N1CCC2(CC1)c1ccccc1CC2O` (stereo unspecified): the cytotoxicity at 10 µM was 4.22%.

For the compound `COCCc1noc(CN2CCc3nn(C(C)C)c(=O)cc3C2)n1`, the cytotoxicity at 10 µM is -14.9%.

Turning to `CCS(=O)(=O)CC(=O)NC(C)c1ccc(OCCC(C)C)cc1` (stereo unspecified), the cytotoxicity at 10 µM is 5.61%.

For `CCn1cc(NC(=O)NCCc2ccc3c(c2)OCCO3)cn1`, the cytotoxicity at 10 µM is -7.72%.

With `CCOCC1CN(Cc2cccs2)Cc2nn(C)cc21` (stereo unspecified), the cytotoxicity at 10 µM is -75.2%.

For the compound `CC(C)Cc1noc(CNc2ccccc2CC(=O)N(C)C)n1`, the cytotoxicity at 10 µM came to 0.489%.

Regarding `CCN1CCN(c2ncc(-c3cc(C)no3)c(-c3ccco3)n2)CC1`, the cytotoxicity at 10 µM was -11%.

Consider `CCn1nc(C)c(-c2cncn2Cc2ccccc2CN(C)C)c1C`, for which the cytotoxicity at 10 µM came to 12.4%.

Regarding `CCNc1nc(N(C)C)nc(-n2cnc(SC)n2)n1`, the cytotoxicity at 10 µM was 2.22%.

With `Cc1nc(CN2CCN(C(=O)CCc3ccco3)CC2)cs1`, the cytotoxicity at 10 µM was -4.39%.

The values above are taken from ChEMBL document CHEMBL4513216, “Probing the Open Global Health Chemical Diversity Library for Multistage-Active Starting Points for Next-Generation Antimalarials” (ACS Infect Dis, 2020).
